ChEMBL document CHEMBL1148725, “2,2,2-Trichloro-N-({2-[2-(dimethylamino)ethyl]-1,3-dioxo-2,3-dihydro-1H-benzo[de]isoquinolin- 5-yl}carbamoyl)acetamide (UNBS3157), a novel nonhematotoxic naphthalimide derivative with potent antitumor activity” (J Med Chem, 2007)
Active and inactive are the calls of the source. No cut-off for these calls is given here.

What was measured:
[1] = biological target: T1, DNA topoisomerase 1 (Homo sapiens) (UniProt P11387); test: Inhibition of human topoisomerase 1 by DNA unwinding test
T1 sequence (whole entry): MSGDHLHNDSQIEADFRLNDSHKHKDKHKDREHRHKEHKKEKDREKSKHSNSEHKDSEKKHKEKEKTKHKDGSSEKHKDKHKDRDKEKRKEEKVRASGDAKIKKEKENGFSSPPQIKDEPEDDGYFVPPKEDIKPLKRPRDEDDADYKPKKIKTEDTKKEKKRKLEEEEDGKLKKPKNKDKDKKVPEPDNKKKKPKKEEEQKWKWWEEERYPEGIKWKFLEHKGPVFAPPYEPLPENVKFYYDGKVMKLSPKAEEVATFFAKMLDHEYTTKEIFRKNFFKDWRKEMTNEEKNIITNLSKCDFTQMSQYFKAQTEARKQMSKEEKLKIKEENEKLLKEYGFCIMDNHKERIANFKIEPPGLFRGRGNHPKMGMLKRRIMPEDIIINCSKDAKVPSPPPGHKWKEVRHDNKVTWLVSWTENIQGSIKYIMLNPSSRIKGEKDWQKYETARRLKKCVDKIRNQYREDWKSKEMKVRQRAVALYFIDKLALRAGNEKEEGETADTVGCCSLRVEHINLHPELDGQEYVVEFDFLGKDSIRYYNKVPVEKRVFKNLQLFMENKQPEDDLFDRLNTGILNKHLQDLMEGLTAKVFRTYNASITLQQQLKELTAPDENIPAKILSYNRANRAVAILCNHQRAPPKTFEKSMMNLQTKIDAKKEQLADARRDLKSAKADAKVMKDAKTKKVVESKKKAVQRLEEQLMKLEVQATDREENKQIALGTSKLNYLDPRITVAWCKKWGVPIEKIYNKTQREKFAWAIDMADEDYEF
How it was run: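 DNA unwinding assay: relaxed pBR322 plasmid converted to supercoiled form in presence of topoisomerase I; compounds at final 4–32 µM (one up to 15–55 µM); ethidium bromide-stained agarose gels; UC50 taken as concentration shifting relaxed band to midpoint between supercoiled and relaxed states.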

DU-145 [2] = test: Induction of autophagy in human DU145 cells by acridine orange staining at 10 uM after 72 hrs; format: functional
PC-3 [3] = test: Induction of apoptosis in human PC3 cells assessed as p53 activation; format: functional, cell-based
How it was run: (§1)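 PC-3 and DU-145 cells treated over 72 h at 1 and 10 µM, compared with untreated cells. p53, PARP cleavage and procaspase-3/-9 activation assessed by immunoblotting.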

PC-3 [4] = test: Cell cycle arrest in PC3 cells assessed as accumulation at G2 phase at 10 uM after 72 hrs; format: functional, cell-based; conditions: Homo sapiens
How it was run: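 PC-3 or DU-145 cells treated for 72 h with 0, 1 or 10 µM. Cell-cycle distribution (G0/G1, S, G2/M) determined by propidium iodide staining.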

Mus musculus [5] = test: Hematotoxicity in B6D2F1 mouse assessed as platelet count at 160 mg/kg, po; format: organism-based; design: dose 160 mg/kg, route oral; conditions: in vivo
Mus musculus [6] = test: Hematotoxicity in B6D2F1 mouse assessed as platelet count at 20 mg/kg, iv; format: organism-based; design: dose 20 mg/kg, route intravenous; conditions: in vivo
Mus musculus [7] = test: Hematotoxicity in B6D2F1 mouse assessed as RBC count at 20 mg/kg, iv; format: organism-based; design: dose 20 mg/kg, route intravenous; conditions: in vivo
PC-3 [8] = test: Induction of apoptosis in human PC3 cells assessed as PARP cleavage activation; format: functional, cell-based; how it was run: as §1
HCT-15 = test: Antiproliferative activity against HCT15 cells after 72 hrs by MTT assay; format: functional, cell-based, Homo sapiens; conditions: Homo sapiens, HCT-15, 72 h
How it was run: (§2)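 Cells cultured with each compound for three days; growth then read by the MTT colorimetric assay and reported as IC50 (µM).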

Mus musculus [9] = test: Hematotoxicity in B6D2F1 mouse assessed as WBC count at 10 mg/kg, iv; format: organism-based; design: dose 10 mg/kg, route intravenous; conditions: in vivo
PC-3 [10] = test: Induction of autophagy in human PC3 cells by acridine orange staining at 10 uM after 72 hrs; format: functional
PC-3 [11] = test: Induction of senescence in human PC3 cells; format: functional, cell-based
How it was run: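 SA-β-galactosidase staining of PC-3 and DU-145 prostate cancer cells after 72 h at 10 µM; adriamycin 20 nM as positive control; expressed as percentage of positively stained cells.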

Mus musculus [12] = test: Hematotoxicity in B6D2F1 mouse assessed as RBC count at 80 mg/kg, po; format: organism-based; design: dose 80 mg/kg, route oral; conditions: in vivo
[13] = Toxicity in ip dosed B6D2F1 mouse; format: organism-based; conditions: in vivo
How it was run: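 Acute MTD was set by a single i.p. dose to groups of three healthy female B6D2F1 mice, at 2.5, 5, 10, 20, 40, 80 and 160 mg/kg. The MTD is the dose just below the lowest dose that killed at least one mouse.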

A549 [14] = test: Antitumor activity against human A549 cells xenografted in mouse at 10 mg/kg, iv; format: functional, organism-based; design: dose 10 mg/kg
How it was run: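 Human A549 NSCLC cells grafted orthotopically into the lungs of immunocompromised mice. Compound given i.v. at 10 mg/kg. Survival gain assessed by survival curve analysis.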

MDA-MB-231 = test: Antitumor activity against human MDA-MB-231 cells xenografted in immunocompromised mouse at 10 mg/kg, iv
A549 [15] = test: Antiproliferative activity against A549 cells after 72 hrs by MTT assay; format: functional, cell-based, Homo sapiens; conditions: Homo sapiens, A549, 72 h; how it was run: as §2
Mus musculus [16] = test: Hematotoxicity in B6D2F1 mouse assessed as RBC count at 160 mg/kg, po; format: organism-based; design: dose 160 mg/kg, route oral; conditions: in vivo
L1210 [17] = test: Antitumor activity in L1210 cells xenografted B6D2F1 mouse at 20 mg/kg, ip relative to control; format: functional; conditions: route intraperitoneal
How it was run: (§3)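 Mice grafted with L1210 leukaemia cells on day 0, then dosed i.p. four times weekly on days 1-4 and 8-11. Five mice per group. Outcome is %T/C, the median survival of treated over control. Kruskal-Wallis test followed by Dunn comparisons against control.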

Mus musculus [18] = test: Hematotoxicity in B6D2F1 mouse assessed as WBC count at 80 mg/kg, po; format: organism-based; design: dose 80 mg/kg, route oral; conditions: in vivo
Mus musculus [19] = test: Hematotoxicity in B6D2F1 mouse assessed as WBC count at 20 mg/kg, iv; format: organism-based; design: dose 20 mg/kg, route intravenous; conditions: in vivo
DU-145 [20] = test: Induction of apoptosis in human DU145 cells assessed as PARP cleavage activation; format: functional, cell-based; how it was run: as §1
PC-3 [21] = test: Induction of apoptosis in human PC3 cells at 10 uM after 72 hrs; format: functional
How it was run: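 Prostate cancer cells exposed for 72 h to 0, 1 or 10 µM. Apoptosis quantified by flow cytometry after Annexin V-FITC staining.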

L1210 [22] = test: Antitumor activity in L1210 cells xenografted B6D2F1 mouse at 10 mg/kg, ip relative to control; format: functional; conditions: route intraperitoneal; how it was run: as §3
Mus musculus [23] = test: Hematotoxicity in B6D2F1 mouse assessed as platelet count at 40 mg/kg, iv; format: organism-based; design: dose 40 mg/kg, route intravenous; conditions: in vivo
[24] = Antiproliferative activity against Hs683 cells after 72 hrs by MTT assay; format: functional, cell-based, Homo sapiens, Hs 683; conditions: Homo sapiens, Hs 683, 72 h; how it was run: as §2
[25] = Antiproliferative activity against U373MG cells after 72 hrs by MTT assay; format: functional, cell-based, Homo sapiens, U-373MG ATCC; conditions: Homo sapiens, U373 MG, 72 h; how it was run: as §2
DU-145 [26] = test: Induction of apoptosis in human DU145 cells assessed as procaspase-8 activation; format: functional, cell-based
L1210 [27] = test: Antitumor activity in L1210 cells xenografted B6D2F1 mouse at 160 mg/kg, ip relative to control; format: functional; conditions: route intraperitoneal; how it was run: as §3

For CN(C)CCN1C(=O)c2cccc3cc(NC(=O)NC(=O)C(Cl)(Cl)Cl)cc(c23)C1=O, the UC50 [1] was 40 µM, the Activity (DU-145 [2]) was 10% and the Activity (PC-3 [3]) was “inactive”. For the same molecule, the Activity (PC-3 [4]) was “Active”, the Activity (Mus musculus [5]) was 1005 10^3 /uL and the Activity (Mus musculus [6]) was 397 10^3 /uL. For the same molecule, the Activity (Mus musculus [7]) was 9.09 10^6 /uL, the Activity (PC-3 [8]) was “inactive” and the IC50 (HCT-15) was 900 nM. For the same molecule, the Activity (Mus musculus [9]) was 3.92 10^3 /uL, the Activity (PC-3 [10]) was 35% and the Activity (PC-3 [11]) was “inactive”. For the same molecule, the Activity (Mus musculus [12]) was 9.95 10^6 /uL, the MTD [13] was > 160 mg/kg and the Activity (A549 [14]) was “Active”. The Activity (MDA-MB-231) was “Active”, the IC50 (A549 [15]) was 900 nM and the Activity (Mus musculus [16]) was 10.13 10^6 /uL. The Activity (L1210 [17]) was 205%, the Activity (Mus musculus [18]) was 3.21 10^3 /uL and the Activity (Mus musculus [19]) was 2.92 10^3 /uL. For the same molecule, the Activity (DU-145 [20]) was “inactive”, the Activity (PC-3 [21]) was 10% and the Activity (L1210 [22]) was 197%. For the same molecule, the Activity (Mus musculus [23]) was 430 10^3 /uL, the IC50 [24] was 800 nM and the IC50 [25] was 900 nM. For the same molecule, the Activity (DU-145 [26]) was “inactive” and the Activity (L1210 [27]) was 300%.
